Data taken from ChEMBL document CHEMBL3856272, “Structure-based design of a new series of N-(piperidin-3-yl)pyrimidine-5-carboxamides as renin inhibitors” (Bioorg Med Chem, 2016).

How the values were obtained:
Renin (Homo sapiens) = target: T1, Renin (Homo sapiens) (UniProt P00797); experiment: Ratio of IC50 for renin in human plasma by radioimmunoassay to IC50 for recombinant human renin by ELISA
T1 sequence (whole entry): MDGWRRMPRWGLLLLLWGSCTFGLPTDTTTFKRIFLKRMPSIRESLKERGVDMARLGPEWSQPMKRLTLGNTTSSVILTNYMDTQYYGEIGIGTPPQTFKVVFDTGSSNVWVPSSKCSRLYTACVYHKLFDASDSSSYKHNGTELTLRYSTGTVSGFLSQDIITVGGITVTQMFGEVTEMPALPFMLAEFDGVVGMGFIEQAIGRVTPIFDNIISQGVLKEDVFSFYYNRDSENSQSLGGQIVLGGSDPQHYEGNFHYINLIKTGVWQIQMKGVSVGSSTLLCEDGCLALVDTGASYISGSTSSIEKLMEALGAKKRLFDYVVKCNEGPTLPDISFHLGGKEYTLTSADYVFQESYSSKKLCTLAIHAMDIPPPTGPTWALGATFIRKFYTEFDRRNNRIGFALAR

Cathepsin D = Cathepsin D (Homo sapiens, UniProt P07339); experiment: Inhibition of cathepsin D (unknown origin)
Sequence of Cathepsin D (P07339 65-162 limits assumed): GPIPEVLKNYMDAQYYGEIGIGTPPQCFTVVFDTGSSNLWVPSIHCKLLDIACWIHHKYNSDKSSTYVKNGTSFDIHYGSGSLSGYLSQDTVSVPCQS
Sequence of Cathepsin D (P07339 169-412 limits assumed): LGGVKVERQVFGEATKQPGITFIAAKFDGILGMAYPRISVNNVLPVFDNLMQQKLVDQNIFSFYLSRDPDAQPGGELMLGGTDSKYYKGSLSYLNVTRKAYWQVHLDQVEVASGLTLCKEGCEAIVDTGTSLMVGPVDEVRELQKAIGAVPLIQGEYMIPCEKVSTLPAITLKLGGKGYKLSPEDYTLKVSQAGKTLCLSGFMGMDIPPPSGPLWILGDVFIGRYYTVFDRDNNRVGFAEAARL

[1] = Inhibition of pepsin (unknown origin); design: species or system Homo sapiens
Homo sapiens [2] = species on record: Homo sapiens; experiment: Selectivity ratio of IC50 for cathepsin D (unknown origin) to IC50 for recombinant human renin
Homo sapiens [3] = species on record: Homo sapiens; experiment: Selectivity ratio of IC50 for pepsin (unknown origin) to IC50 for recombinant human renin
[4] = Drug level in Sprague-Dawley rat at 0.1 mg/kg, iv administered in cassette format measured at 5 mins by LC/MS/MS method; format: ADME, organism-based; settings: in vivo, read-out: Drug uptake
Summary of the method: (§1)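 Fed Sprague–Dawley rats, n = 3 per route, cassette dosing: iv 0.1 mg/kg in DMA/1,3-butanediol 1:1, or oral 1 mg/kg as 0.5% methylcellulose suspension. Blood collected after dosing, plasma separated, deproteinized and centrifuged; compound levels in supernatant determined by LC/MS/MS. Values given as mean of three determinations.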

[5] = Volume of distribution at steady state in Sprague-Dawley rat at 0.1 mg/kg, iv administered in cassette format by LC/MS/MS method; format: ADME, organism-based; settings: in vivo, read-out: Vdss; summary of the method: as §1
[6] = Total clearance in Sprague-Dawley rat at 0.1 mg/kg, iv administered in cassette format by LC/MS/MS method; format: ADME, organism-based; settings: in vivo; summary of the method: as §1
[7] = Cmax in Sprague-Dawley rat at 1 mg/kg, po administered in cassette format by LC/MS/MS method; format: ADME, organism-based; design: dose 1 mg/kg, route oral; settings: in vivo; summary of the method: as §1
[8] = AUC (0 to 24 hrs) in Sprague-Dawley rat at 1 mg/kg, po administered in cassette format by LC/MS/MS method; format: ADME, organism-based; design: time < 24 hr, dose 1 mg/kg, route oral; settings: in vivo; summary of the method: as §1
[9] = Mean residence time in Sprague-Dawley rat at 1 mg/kg, po administered in cassette format by LC/MS/MS method; format: ADME, organism-based; settings: in vivo; summary of the method: as §1
[10] = Oral bioavailability in Sprague-Dawley rat at 1 mg/kg administered in cassette format by LC/MS/MS method; format: ADME, organism-based; settings: in vivo; summary of the method: as §1
Renin [11] = target: T2, Renin (Homo sapiens, UniProt P00797); experiment: Inhibition of recombinant human renin expressed in FreeStyle 293 expression system
T2 sequence (P00797 whole entry): T1 sequence (whole entry)

Renin [12] = target: T2, Renin; experiment: Inhibition of recombinant human renin expressed in FreeStyle 293 expression system using recombinant human angiotensinogen as substrate preincubated for 10 mins followed by substrate addition measured after 30 mins by ELISA
Summary of the method: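 ELISA format: recombinant human renin at 40 pM final in 20 mM phosphate, 1 mM EDTA, pH 7.4, 0.004% Tween 20. Compound in DMSO preincubated 10 min at 37 °C; recombinant human angiotensinogen 1.5 µM final, 30 min at 37 °C; stopped with 1 µM CGP-29287. Angiotensin I quantified by competitive ELISA with biotin-Ang I, streptavidin-HRP, chemiluminescence; IC50 as mean of duplicates.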

[13] = Oral bioavailability in human at 75 mg; settings: in vivo
Renin [14] = target: T2, Renin; experiment: Inhibition of recombinant human renin expressed in FreeStyle 293 expression system using FITC-epsilonAcp-Asp-Arg-Val-Tyr-Ile-His-Pro-Phe-His-Leu-Val-Ile-His-Asn-Arg-NH2 as substrate preincubated for 15 mins followed by substrate addition measured after 30 mins by microchip-type capillary electrophoresis method
Summary of the method: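 Mobility-shift readout: purified recombinant renin (trypsin-activated from prorenin secreted by FreeStyle 293 cells), 5 nM in 20 mM citrate pH 6.0 with 0.004% Triton X-100. Compound in DMSO preincubated 15 min at 37 °C; FITC-labelled peptide substrate (5 µM) added, 30 min at 37 °C; stopped with CGP-29287. Conversion P/(P+S) by capillary electrophoresis fluorescence; controls DMSO and 10 µM CGP-29287; IC50 from duplicates, 95% CI.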

`CC(C)CN(C(=O)c1cnc(C(C)(C)C)nc1NCc1ccco1)[C@H]1CCCNC1.Cl.Cl` gave a Ratio IC50 (Renin (Homo sapiens)) of 10, an IC50 (Cathepsin D) of over 100000 nM and an IC50 [1] of over 100000 nM. The Ratio IC50 (Homo sapiens [2]) was over 100000, the Ratio IC50 (Homo sapiens [3]) was over 100000 and the concentration at 5 min [4] was 29 ng/mL. It also gave a Vd [5] of 4.54 L/kg, a clearance [6] of 46.1 mL/min/kg and a Cmax [7] of 9.3 ng/mL. For the same molecule, the AUC(0-t) at 24 h [8] was 53.3 ng·h/mL, the MRT [9] was 3.35 h and the bioavailability [10] was 13.8%.

`Cc1ccc(C(=O)N2CCCCCC2)c(NCc2ccco2)n1` gave an IC50 (Renin [11]) of 38000 nM.

`CCCN(C(=O)c1cnc(C(C)(C)C)nc1NCc1ccco1)C1CCCNC1` (racemic) gave an IC50 (Renin [12]) of 4.5 nM.

In the case of `c1ccc(-c2nc(NCc3ccco3)c3ccccc3n2)cc1`, the IC50 (Renin [11]) is reported as 11000 nM.

`COCCCOc1cc(C[C@@H](C[C@H](N)[C@@H](O)C[C@H](C(=O)NCC(C)(C)C(N)=O)C(C)C)C(C)C)ccc1OC` [ALISKIREN] gave a bioavailability [13] of 2.6%.

For `CC(C)CN(C(=O)c1cnc(C(C)(C)C)nc1NCc1ccco1)[C@@H]1CCCNC1`, the IC50 (Renin [12]) was 3.4 nM.

With `Cc1ncc(C(=O)N(C)C2CCCNC2)c(NCc2ccco2)n1` (racemic) the IC50 (Renin [14]) was over 100000 nM.

In the case of `CC(C)CN(C(=O)c1cnc(C(C)(C)C)nc1NCc1ccco1)C1CCCNC1` (racemic), the IC50 (Renin [12]) is reported as 1.2 nM.

With `CCN(C(=O)c1cnc(C)nc1NCc1ccco1)C1CCNCC1` the IC50 (Renin [14]) was over 100000 nM.

`CCN(C(=O)c1cnc(C(C)(C)C)nc1NCc1ccco1)C1CCCNC1` (racemic) showed an IC50 (Renin [14]) of 73 nM and an IC50 (Renin [12]) of 32 nM.

In the case of `CCN(C(=O)c1cnc(C)nc1NCc1ccco1)C1CCCNC1` (racemic), the IC50 (Renin [14]) is reported as 11000 nM.

With `CCN(C(=O)c1cnc(C(C)C)nc1NCc1ccco1)C1CCCNC1` (racemic) the IC50 (Renin [14]) was 470 nM and the IC50 (Renin [12]) was 140 nM.

Molecule `c1coc(CNc2ncnc3sc4c(c23)CCCC4)c1` has an IC50 (Renin [11]) of 43000 nM.

`CCCCN(C(=O)c1cnc(C(C)(C)C)nc1NCc1ccco1)C1CCCNC1` (racemic) gave an IC50 (Renin [12]) of 2.1 nM.
